Screening data (PubChem)
APP 5'UTR act = APP 5'UTR luciferase reporter activation; 190,000 compounds, 1% hits; SH-SY5Y APP 5'UTR luciferase reporter, luminescence; zero percent = DMSO vehicle wells; activation, % at 2 µM;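 active = activation above a set limit, based on mean plus 3 SD of controls, cut at about 140% in these data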
STAT1 act = STAT1 signaling activation. NIH 3T3 STAT1-luciferase reporter, IFN-gamma, luminescence; 100% = IFN-gamma alone, no compound. AID 932. 200,000 compounds, 2.6% hits. activation (% of control), % at 5.5 µM;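 active = activation above the screen-wide mean activation plus 3 SD, cut at about 130% in these data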;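 note: raw ratio to IFN-gamma control signal so 100% means no change and 0% no light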
NF-kB expr up = raises NF-kB expression in human neuronal cells. 190,000 compounds, 1.6% hits. fold change at 12.5 µM. NF-kB reporter expression; hits give high values; in the data active = fold change above about 3.3
STAT3 activator = increases IL-6 driven STAT3 reporter signal | U3A cells, IL-6 STAT3-luciferase reporter, luminescence; 100% = signal with IL-6 EC80 alone | activation (% of control), % at 5.6 µM | 190,000 compounds, 0.91% hits;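 active = activation above the screen-wide mean of compound activation plus 3 SD, cut at about 130% in these data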;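 note: 0% = background luminescence of wells with medium and substrate only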
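Test system: STAT3-luciferase reporter U3A cells; Detection: reporter luminescence signal; Times: 1 h compound pre-exposure, 6 h IL-6 stimulation, 37 °C; Benchmarks: IL-6-only high control; Also added: IL-6 stimulus at 33 ng/mL final.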
STAT1 blocker = inhibitors of IFN-gamma induced STAT1 signaling. NIH 3T3 STAT1-luciferase reporter, luminescence. inhibition, % at 5.5 µM. 200,000 compounds, 0.35% hits. AID 920;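 active = inhibition above a set limit, the mean inhibition across all tested compounds plus 3 SD, cut at about 34% in these data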;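 note: 0% = IFN-gamma with DMSO and 100% = IFN-gamma with 300 µM nifuroxazide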
STAT3 blocker = STAT3 signaling inhibition; U3A cells, IL-6 STAT3-luciferase reporter, luminescence; host cell line lacks STAT1; inhibition, % at 5.5 µM; 190,000 compounds, 0.89% hits;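 active = inhibition above the mean inhibition across all screened compounds plus 3 SD, cut at about 44% in these data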;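 note: 0% = DMSO only wells and 100% = 100 µM nifuroxazide control wells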
STAT1 act conf = STAT1 activation, confirmation assay. shares compounds with STAT1 act. NIH 3T3 STAT1-luciferase reporter, IFN-gamma potentiation, luminescence; 100% = IFN-gamma EC80 alone, no compound. activation (% of control), % at 5.7 µM. 1,200 compounds, 97% hits. AID 1262;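 active = activation above a set limit carried over from the earlier primary STAT1 screen, cut at about 140% in these data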;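 note: simple ratio to median IFN-gamma plus DMSO wells so 0% means no light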
NFkB act STAT1ct = NF-kappaB activation in STAT1 activator counter-screen; shares compounds with STAT1 act; HEK293T NF-kB luciferase reporter, TNF-alpha stimulated, luminescence; 100% = TNF-alpha with vehicle only; activation (% of control), % at 5.7 µM; 1,200 compounds, 43% hits; AID 1306;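 active = activation above the mean of solvent-only control wells plus 3 SD, set per campaign, cut at about 130% in these data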;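 note: TNF-alpha given at a submaximal dose yielding about 80% of full reporter signal; values are well signal over median control so 100% means no change and 0% no light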
STAT3 act STAT1c = human STAT3 activation in STAT1 activator counter-screen; 1,200 compounds, 46% hits; shares compounds with STAT1 act; activation (% of control), % at 5.7 µM; U3A cells STAT3-luciferase reporter, IL-6, luminescence; cells lack STAT1; 100 = IL-6 alone, no compound effect;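 active = activation above the solvent-only control well mean plus 3 SD, set per plate batch, cut at about 110% in these data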;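 note: 0% = no luminescence and 100% = median IL-6 plus DMSO wells; higher means more STAT3 reporter activation so hits are non-selective activators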
* marks the source's active call; other numbers are inactive results; x = no result shown. Sampled rows, rich in hits. Any-hit rate of the full collection: about 4.9%.

SMILES | APP 5'UTR act | STAT1 act | NF-kB expr up | STAT3 activator | STAT1 blocker | STAT3 blocker | STAT1 act conf | NFkB act STAT1ct | STAT3 act STAT1c
CC1CCc2nc(NC(=O)C3CCCO3)sc2C1 (configuration not stated) | 172* | 161* | 3.5* | 90 | -66 | 12 | 189* | 103 | 96
COc1cc(SC)ccc1C(=O)Nc1ncc(Cl)cc1Cl | 142* | 151* | 3.8* | 88 | -55 | 19 | 174* | 125 | 94
O=C(COC(=O)c1cccnc1Cl)c1ccc(F)cc1 | 8 | 126 | 1.2 | 96 | -28 | 13 | x | x | x
Cc1c(N=C2N=C(NC(=O)c3ccc(F)cc3)c3ccccc32)c(=O)n(-c2ccccc2)n1C | -2 | 104 | 0.62 | 82 | -7 | 26 | x | x | x
Cc1cccc2c1[nH]c1nc(N/N=C\c3ccco3)nnc12 | 12 | 106 | 1.1 | 80 | -6 | 26 | x | x | x
Cc1ccccc1/C=C1\CCCc2ccccc2C1=O | 116 | 158* | 5.7* | 92 | -63 | 8 | 195* | 137* | 110
N#CC1CC(c2ccccc2)=NN1c1ccccc1[N+](=O)[O-] (configuration not stated) | 67 | 156* | 1.1 | 115 | -59 | -19 | 155* | 129 | 124*
CCC(=O)Nc1nc2ccc3sc(C)nc3c2s1 | 79 | 168* | 1.5 | 116 | -79 | -14 | 189* | 121 | 143*
Cc1ccc(/C=[N+](\[O-])c2ccc(N(C)C)cc2)c2nsnc12 | -61 | 162* | x | 83 | -72 | 24 | 199* | 137* | 107
O=C(/C(C=Nc1ccc(F)cc1)=C(/O)c1ccco1)C(F)(F)F | 106 | 151* | 3.4* | 85 | -57 | 20 | 162* | 117 | 109
Cc1cccc(Nc2nc(-c3ccc4c(c3)OCCO4)cs2)c1 | 161* | 158* | 1.4 | 103 | -63 | -3 | 217* | 144* | 108
CCOC(=O)N1CCN(S(=O)(=O)c2ccc(C(=O)Nc3nc4ccc(F)cc4s3)cc2)CC1 | 11 | 98 | 1.2 | 95 | 3 | 9 | x | x | x
Cc1cc(C)c2c(N)c(C(=O)NC3CC3)sc2n1 | -20 | 104 | 1.1 | 73 | -4 | 34 | x | x | x
OCC1(Cc2cccc(Cl)c2)CCCN(Cc2cnn(-c3ccccc3)c2)C1 (configuration not stated) | 12 | 96 | 0.91 | 104 | 3 | 0 | x | x | x
O=C(Cc1nc(=O)c2ccccc2s1)Nc1ccccc1 | 189* | 157* | 5.8* | 103 | -63 | 4 | 274* | 145* | 122*
CCOc1ccc2nc(N3CCOCC3)nc(C)c2c1 | 130 | 155* | 3.8* | 97 | -59 | 6 | 181* | 130 | 110
COc1cc(NC(=O)CSc2ncnc3scc(-c4ccccc4)c23)c(C(=O)O)cc1OC | 0 | 102 | 0.93 | 108 | -4 | -8 | x | x | x
COc1ccc(Nc2nc(-c3cccs3)cs2)cc1 | 105 | 182* | 2.3 | 92 | -90 | 13 | 214* | 151* | 122*
CCn1cc(C(=O)NNC(=O)c2ccc(Cl)cc2)c(=O)c2ccc(C)nc21 | 20 | 111 | 1 | 98 | -14 | 6 | x | x | x
COc1ccccc1-c1nc(-c2ccc(C)nc2OC)no1 | 46 | 157* | 2.5 | 94 | -62 | 10 | 165* | 126 | 103
CCN1CCc2c(OCC(=O)N3CCCCC3)cccc2C1=O | 2 | 98 | 1.4 | 92 | 1 | 19 | x | x | x
O=C(Nc1ccc2c(c1)CCC2)c1ccccc1 | 172* | 181* | 8* | 84 | -89 | 16 | 237* | 132 | 102
Cn1c(SCC(=O)c2ccccc2)nnc1-c1ccncc1 | -6 | 103 | 1.2 | 95 | -6 | 11 | x | x | x
N/C(=N\OC(=O)COc1ccc(Br)cc1Cl)c1ccncc1 | 140* | 178* | 4.4* | 101 | -88 | 4 | 193* | 144* | 118*
Cc1c(C(=O)NCC2CCCO2)oc2ccc3c(c12)C(=O)CC(C)(C)O3 (configuration not stated) | 156* | 155* | 3.4* | 85 | -61 | 21 | 209* | 122 | 126*
SMILES | APP 5'UTR act | STAT1 act | NF-kB expr up | STAT3 activator | STAT1 blocker | STAT3 blocker | STAT1 act conf | NFkB act STAT1ct | STAT3 act STAT1c
CC(=O)Nc1ccccc1OCC(=O)NCC(F)(F)F | 15 | 92 | 1.3 | 94 | 9 | 7 | x | x | x
Cc1occc1C(=O)N/N=C/c1ccccn1 | -2 | 120 | 1.4 | 104 | -24 | -2 | x | x | x
COc1ccc(NC(=O)c2nc3ccccc3s2)cc1 | 208* | 161* | 7.5* | 67 | -69 | 42 | 232* | 96 | 99
CCc1ccc(NC(=O)c2ccccc2NC(=O)C2CCCO2)cc1 (configuration not stated) | 113 | 116 | 2.4 | 116 | -18 | -13 | x | x | x
N#C/C(=C\c1ccco1)C(=O)Nn1cnnc1 | 10 | 98 | 1.5 | 105 | 2 | 0 | x | x | x
Nc1n[nH]c(N)c1N=Nc1ccc(F)cc1 | 19 | 109 | 1.5 | 93 | -10 | 16 | x | x | x
O=C1C=CC(O)(c2cc(=O)c3c(O)cc(O)cc3o2)C=C1 | -41 | 162* | 0.83 | 91 | -68 | 8 | 114 | 185* | 131*
c1ccc(CCCNc2ncnc3nc[nH]c23)cc1 | -3 | 97 | 1.1 | 90 | 1 | 11 | x | x | x
Cc1ccc2cc(CCNC(=O)c3ccco3)c(=O)[nH]c2c1C | 129 | 156* | 3.9* | 104 | -64 | -6 | 201* | 138* | 121*
Cc1nnc(NC(=O)Cn2cnc3c2c(=O)n(C)c(=O)n3C)s1 | -13 | 114 | 1.2 | 102 | -15 | -1 | x | x | x
Cc1cc(S(=O)(=O)n2ccnc2)c(Cl)cc1Cl | -4 | 85 | 1.3 | 89 | 16 | 20 | x | x | x
O=C(Nc1ccc(Cl)cc1)Nc1nc(-c2ccccc2)cs1 | -4 | 104 | 1.3 | 93 | -5 | 19 | x | x | x
Clc1ccc2nc(CSc3nncn3-c3ccccc3)cn2c1 | -15 | 93 | 1 | 98 | 7 | 6 | x | x | x
CC(NS(=O)(=O)c1cccc(S(=O)(=O)c2ccccc2)c1)C(=O)O (configuration not stated) | 7 | 89 | 1.2 | 99 | 13 | 3 | x | x | x
COc1ccc(Cn2c(/C=C/c3ccccc3)nc3ccccc32)cc1 | x | 157* | 6.1* | 120 | -64 | -19 | 196* | 150* | 130*
